Measurements as given in ChEMBL document CHEMBL4433213, “Investigation on 2',3'-O-Substituted ATP Derivatives and Analogs as Novel P2X3 Receptor Antagonists” (ACS Med Chem Lett, 2019).
The source made the active and inactive calls. The calls are words filed in the database; no cut-off is given here.

Tests used:
[1] = biological target: T1, P2X purinoceptor 1 (Homo sapiens, UniProt P51575); test: Antagonist activity at human P2X1R transfected in human 1321N1 cells assessed as inhibition of ATP-induced calcium influx; assay type: cell-based
T1 sequence (P51575 whole entry): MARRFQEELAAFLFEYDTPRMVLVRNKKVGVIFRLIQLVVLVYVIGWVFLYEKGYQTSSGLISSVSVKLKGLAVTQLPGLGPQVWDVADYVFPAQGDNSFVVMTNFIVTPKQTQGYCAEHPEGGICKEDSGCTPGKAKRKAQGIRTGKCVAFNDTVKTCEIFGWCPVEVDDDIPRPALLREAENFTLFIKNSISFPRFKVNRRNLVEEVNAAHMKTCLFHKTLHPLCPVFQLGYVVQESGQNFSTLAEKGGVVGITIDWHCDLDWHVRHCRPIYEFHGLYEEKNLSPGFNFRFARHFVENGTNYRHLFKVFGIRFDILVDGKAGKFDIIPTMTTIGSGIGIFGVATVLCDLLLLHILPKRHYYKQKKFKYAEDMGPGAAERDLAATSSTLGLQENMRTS
In short: (§1)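 1321N1 astrocytoma cells stably expressing human P2X1, P2X2, P2X3 or P2X4 receptor. Calcium influx was induced by ATP at the EC80 for each subtype. Results are given as IC50 (μM) or % inhibition at the indicated concentration.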

[2] = biological target: T2, P2X purinoceptor 3 (Mus musculus) (UniProt Q3UR32); test: Agonist activity at P2X3R in mouse TG sensory neurons assessed as induction of channel current at 1 uM at -65 mV holding potential by whole cell voltage clamp method relative to alpha,beta-meATP
T2 sequence (whole entry): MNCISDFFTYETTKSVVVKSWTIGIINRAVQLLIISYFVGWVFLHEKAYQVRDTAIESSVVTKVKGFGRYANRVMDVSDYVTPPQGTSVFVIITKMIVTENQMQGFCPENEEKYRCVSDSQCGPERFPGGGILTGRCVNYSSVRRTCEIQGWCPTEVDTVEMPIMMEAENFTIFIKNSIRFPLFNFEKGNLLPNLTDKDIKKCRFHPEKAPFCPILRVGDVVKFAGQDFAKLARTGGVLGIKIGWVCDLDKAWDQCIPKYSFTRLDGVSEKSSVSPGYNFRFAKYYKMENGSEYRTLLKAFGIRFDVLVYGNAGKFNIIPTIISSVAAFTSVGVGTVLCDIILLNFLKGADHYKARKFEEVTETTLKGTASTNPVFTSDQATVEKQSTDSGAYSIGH

[3] = organism: Mus musculus; test: Antagonist activity at GABAA receptor in mouse TG sensory neurons assesed as inhibition of GABAA receptor agonist GABA-evoked currents at 1 uM pre-applied before GABA addition
In short: (§2)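 In mouse trigeminal sensory neurons, test compound was preapplied at 1 μM, then 10 μM GABA (GABAA) or 10 μM 5-HT (5-HT3) was applied. Current amplitudes were normalized to the control current evoked by the same agonist alone. N = 5 cells.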

[4] = biological target: T3, 5-hydroxytryptamine receptor 3A (Mus musculus) (UniProt P23979); test: Antagonist activity at 5-HT3 receptor in mouse TG sensory neurons assessed as inhibition of 5-HT3 receptor agonist 5-HT-evoked currents at 1 uM pre-applied before 5-HT addition; in short: as §2
T3 sequence (whole entry): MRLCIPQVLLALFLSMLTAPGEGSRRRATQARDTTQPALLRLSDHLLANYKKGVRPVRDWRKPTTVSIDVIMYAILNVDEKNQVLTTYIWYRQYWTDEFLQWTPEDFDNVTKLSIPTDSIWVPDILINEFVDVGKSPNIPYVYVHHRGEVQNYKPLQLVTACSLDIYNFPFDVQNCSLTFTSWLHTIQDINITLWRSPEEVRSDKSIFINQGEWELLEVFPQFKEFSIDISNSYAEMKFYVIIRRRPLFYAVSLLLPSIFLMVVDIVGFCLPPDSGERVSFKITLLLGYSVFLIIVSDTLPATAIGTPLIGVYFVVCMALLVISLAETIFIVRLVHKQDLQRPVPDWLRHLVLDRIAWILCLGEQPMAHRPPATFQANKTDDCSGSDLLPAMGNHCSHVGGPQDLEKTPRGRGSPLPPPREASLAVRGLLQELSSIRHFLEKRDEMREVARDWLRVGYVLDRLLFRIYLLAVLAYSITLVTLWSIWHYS

[5] = biological target: T4, P2X purinoceptor 1 (Homo sapiens) (UniProt P51575); test: Antagonist activity at human P2X1R transfected in human 1321N1 cells assessed as inhibition of ATP-induced calcium influx relative to control; assay type: cell-based; conditions: concentration not given here; in short: as §1
T4 sequence (whole entry): T1 sequence (P51575 whole entry)

[6] = biological target: T5, P2X purinoceptor 3 (Homo sapiens) (UniProt P56373); test: Antagonist activity at human P2X3R transfected in human 1321N1 cells assessed as inhibition of ATP-induced calcium influx relative to control; assay type: cell-based; conditions: concentration not given here; in short: as §1
T5 sequence (whole entry): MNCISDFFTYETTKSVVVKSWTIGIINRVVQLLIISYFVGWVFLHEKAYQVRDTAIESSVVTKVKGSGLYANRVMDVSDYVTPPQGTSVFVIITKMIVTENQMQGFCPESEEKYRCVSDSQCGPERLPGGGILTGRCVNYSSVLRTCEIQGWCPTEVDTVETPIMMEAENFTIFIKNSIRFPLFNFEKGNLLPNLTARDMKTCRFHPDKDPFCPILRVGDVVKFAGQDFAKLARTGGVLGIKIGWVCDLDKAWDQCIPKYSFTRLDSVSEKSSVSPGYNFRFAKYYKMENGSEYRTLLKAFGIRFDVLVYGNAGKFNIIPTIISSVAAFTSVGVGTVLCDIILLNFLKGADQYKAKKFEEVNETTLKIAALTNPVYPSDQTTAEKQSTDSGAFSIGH

[7] = biological target: T6, P2X purinoceptor 4 (Homo sapiens) (UniProt Q99571); test: Antagonist activity at human P2X4R transfected in human 1321N1 cells assessed as inhibition of ATP-induced calcium influx relative to control; assay type: cell-based; conditions: concentration not given here; in short: as §1
T6 sequence (whole entry): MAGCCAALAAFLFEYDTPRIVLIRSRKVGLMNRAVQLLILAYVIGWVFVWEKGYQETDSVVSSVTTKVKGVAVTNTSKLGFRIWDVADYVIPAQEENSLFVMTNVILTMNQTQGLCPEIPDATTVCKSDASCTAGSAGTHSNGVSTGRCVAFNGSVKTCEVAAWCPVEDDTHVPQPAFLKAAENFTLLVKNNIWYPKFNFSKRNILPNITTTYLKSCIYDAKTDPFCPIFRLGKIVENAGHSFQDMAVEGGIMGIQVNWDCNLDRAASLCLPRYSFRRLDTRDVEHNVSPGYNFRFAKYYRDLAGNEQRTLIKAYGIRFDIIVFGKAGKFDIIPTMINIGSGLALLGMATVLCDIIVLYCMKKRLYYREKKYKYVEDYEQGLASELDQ

[8] = biological target: T2, P2X purinoceptor 3 (Mus musculus); test: Antagonist activity at P2X3R in mouse TG sensory neurons assessed as inhibition of P2X3R agonist alpha,beta-meATP-induced current at 1 uM at -65 mV holding potential by whole cell voltage clamp method relative to control
In short: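 Mouse trigeminal sensory neurons were recorded by whole-cell patch clamp. Test compound (0.001–10 μM) was applied before 10 μM α,β-meATP, and inhibition of the agonist-evoked P2X3 current was measured. IC50 was taken from concentration–inhibition curves. N = 5–6 cells.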

Compound: CC1(C)O[C@@H]2[C@H](O1)[C@@H](COP(=O)(O)OP(=O)(O)OP(=O)(O)O)O[C@H]2n1cnc2c(N)ncnc21
- IC50 [1]: 41.1 µM
- Activity [2]: 23%
- inhibition [3]: inactive
- inhibition [4]: inactive

Compound: Nc1ncnc2c1ncn2[C@@H]1O[C@H](COP(=O)(O)OP(=O)(O)OP(=O)(O)O)[C@H]2OCO[C@H]21
- IC50 [1]: > 100 µM
- inhibition [5]: 1%
- inhibition [6]: 8%
- inhibition [7]: 12%
- inhibition [8]: 25%

Compound: Nc1ncnc2c1ncn2[C@@H]1O[C@H](COP(=O)(O)CP(=O)(O)OP(=O)(O)O)[C@H]2OC3(CCCCC3)O[C@H]21
- IC50 [1]: > 100 µM
- inhibition [5]: -1%
- inhibition [3]: inactive
- inhibition [4]: inactive
